Measurements taken from ChEMBL document CHEMBL4145630, “Development of Highly Potent and Selective Steroidal Inhibitors and Degraders of CDK8” (ACS Med Chem Lett, 2018).
Calls of active or inactive are those of the source. The calls are words filed in the database; no cut-off is given here.

Columns and labels:
[1] = target: T1, Cyclin-dependent kinase 8 (Homo sapiens, UniProt P49336); assay: Inhibition of CDK8 (unknown origin)
[2] = target: T2, Protein cereblon/Cyclin-dependent kinase 8 (Homo sapiens) (UniProt P49336+Q96SW2); assay: Induction of CRBN-mediated CDK8 degradation in human Jurkat cells at 0.1 to 10 uM measured after 24 hrs by immunoblot analysis; type: cell-based
T2 sequence (P49336 whole entry, looked up): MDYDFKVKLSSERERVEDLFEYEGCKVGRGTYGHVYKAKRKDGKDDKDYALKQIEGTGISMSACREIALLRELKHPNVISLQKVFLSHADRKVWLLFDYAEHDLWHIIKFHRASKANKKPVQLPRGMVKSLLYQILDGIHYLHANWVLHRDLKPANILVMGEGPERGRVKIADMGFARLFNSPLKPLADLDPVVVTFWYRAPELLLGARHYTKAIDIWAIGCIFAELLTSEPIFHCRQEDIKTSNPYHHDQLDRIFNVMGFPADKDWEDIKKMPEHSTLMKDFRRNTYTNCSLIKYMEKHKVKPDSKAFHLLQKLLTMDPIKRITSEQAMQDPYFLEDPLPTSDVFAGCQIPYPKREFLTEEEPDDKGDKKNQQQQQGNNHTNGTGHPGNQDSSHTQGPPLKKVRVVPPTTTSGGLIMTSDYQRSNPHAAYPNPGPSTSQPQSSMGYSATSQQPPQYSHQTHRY
T2 sequence (Q96SW2 whole entry, looked up): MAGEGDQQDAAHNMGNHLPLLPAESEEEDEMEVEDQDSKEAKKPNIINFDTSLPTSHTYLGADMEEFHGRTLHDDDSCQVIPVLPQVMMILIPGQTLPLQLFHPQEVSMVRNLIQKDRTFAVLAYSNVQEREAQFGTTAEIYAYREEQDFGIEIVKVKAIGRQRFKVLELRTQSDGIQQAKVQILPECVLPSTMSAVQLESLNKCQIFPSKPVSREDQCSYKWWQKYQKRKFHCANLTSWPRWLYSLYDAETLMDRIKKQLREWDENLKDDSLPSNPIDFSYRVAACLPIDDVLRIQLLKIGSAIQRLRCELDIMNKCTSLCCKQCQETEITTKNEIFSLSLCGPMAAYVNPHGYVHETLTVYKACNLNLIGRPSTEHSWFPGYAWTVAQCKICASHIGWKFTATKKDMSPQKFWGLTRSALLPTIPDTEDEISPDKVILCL
Summary of the method: (§1)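 Jurkat cells incubated with increasing concentrations (up to 20 μM in the widest series) for 24 h; lysate CDK8 levels read by immunoblot.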

[3] = target: T2, Protein cereblon/Cyclin-dependent kinase 8 (Homo sapiens); assay: Induction of CRBN-mediated CDK8 degradation in human Jurkat cells at 1 uM measured after 6 hrs in presence of N-((3S,17S)-17-(isoquinolin-7-yl)-10,13-dimethylhexadecahydro-1H-cyclopenta[a]phenanthren-3-yl)-Nmethyl-1-((2-(1-methyl-2,6-dioxopiperidin-3-yl)-1,3-dioxoisoindolin-4-yl)amino)-3,6,9,12-tetraoxapentadecan-15-amide by immunoblot analysis; type: cell-based
Summary of the method: (§2)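 Rescue design: Jurkat cells pretreated with bortezomib (10 μM), MLN4924, lenalidomide in excess, or an excess of a CDK8-binding analogue unable to bind CRBN, then exposed to the degrader; CDK8 levels assessed by immunoblot.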

[4] = target: Cyclin-dependent kinase 19 (Homo sapiens, UniProt Q9BWU1); assay: Induction of CDK19 degradation in human Jurkat cells up to 20 uM measured after 24 hrs by immunoblot analysis
Sequence of Cyclin-dependent kinase 19 (Q9BWU1 whole entry): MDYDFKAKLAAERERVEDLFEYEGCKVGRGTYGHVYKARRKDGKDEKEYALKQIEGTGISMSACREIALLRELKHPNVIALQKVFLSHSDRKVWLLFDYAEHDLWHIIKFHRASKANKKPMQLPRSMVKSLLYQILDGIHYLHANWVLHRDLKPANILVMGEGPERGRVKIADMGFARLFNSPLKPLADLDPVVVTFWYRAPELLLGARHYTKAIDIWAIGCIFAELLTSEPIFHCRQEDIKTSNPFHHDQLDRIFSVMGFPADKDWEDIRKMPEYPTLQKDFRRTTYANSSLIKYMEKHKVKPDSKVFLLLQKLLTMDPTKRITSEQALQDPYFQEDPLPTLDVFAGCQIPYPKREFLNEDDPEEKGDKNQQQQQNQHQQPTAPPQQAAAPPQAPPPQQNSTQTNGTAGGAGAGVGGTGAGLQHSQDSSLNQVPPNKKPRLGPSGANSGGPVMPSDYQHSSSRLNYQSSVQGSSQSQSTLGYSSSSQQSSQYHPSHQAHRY

[5] = test system: Jurkat; assay: Effect on CDK8 mRNA levels in human Jurkat cells at 1 uM after 24 hrs by qPCR analysis; type: functional, cell-based
Summary of the method: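 Jurkat cells exposed to 1 μM or vehicle for 24 h; Cdk8 mRNA quantified by qPCR with two separate Cdk8 primer sets, normalized to Actin.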

[6] = target: T2, Protein cereblon/Cyclin-dependent kinase 8 (Homo sapiens); assay: Induction of CRBN-mediated CDK8 degradation in human Jurkat cells at 1 uM measured after 6 to 24 hrs by immunoblot analysis; type: cell-based
Summary of the method: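 Jurkat cells given 0.1 or 1 μM; lysates collected at 6 and 24 h and probed for CDK8 by immunoblot.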

[7] = target: T2, Protein cereblon/Cyclin-dependent kinase 8 (Homo sapiens); assay: Induction of CRBN-mediated CDK8 degradation in human Jurkat cells at 1 uM measured after 6 hrs in presence of lenalidomide by immunoblot analysis; type: cell-based; summary of the method: as §2
[8] = target: T1, Cyclin-dependent kinase 8; assay: Induction of CDK8 degradation in human MOLT4 cells harboring CRBN deletion mutant at 0.1 to 5 uM measured after 24 hrs by immunoblot analysis; type: cell-based
Summary of the method: (§3)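 Wild-type Molt4 cells and Molt4 cells with CRISPR/Cas9 deletion of CRBN were treated with increasing concentrations for 24 h; CDK8 in lysates detected by immunoblot.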

[9] = target: Protein cereblon/Cyclin-dependent kinase 19 (Homo sapiens) (UniProt Q9BWU1+Q96SW2); assay: Induction of CRBN-mediated CDK19 degradation in wild-type human Jurkat cells up to 20 uM measured after 24 hrs by immunoblot analysis; type: cell-based
Sequence of Protein cereblon/Cyclin-dependent kinase 19 (Homo sapiens) (Q96SW2 whole entry, looked up): as the sequence (Q96SW2 whole entry, looked up) above
Sequence of Protein cereblon/Cyclin-dependent kinase 19 (Homo sapiens) (Q9BWU1 whole entry, looked up): as the sequence (Q9BWU1 whole entry) above
Summary of the method: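 Jurkat cells treated for 24 h; CDK19 protein in cell lysates assessed by immunoblot.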

[10] = target: T2, Protein cereblon/Cyclin-dependent kinase 8 (Homo sapiens); assay: Induction of CRBN-mediated CDK8 degradation in human Jurkat cells at 1 uM measured after 6 hrs in presence of proteasome inhibitor bortezomib by immunoblot analysis; type: cell-based; summary of the method: as §2
[11] = target: T2, Protein cereblon/Cyclin-dependent kinase 8 (Homo sapiens); assay: Induction of CRBN-mediated CDK8 degradation in wild-type human MOLT4 cells at 5 uM measured after 24 hrs by immunoblot analysis; summary of the method: as §3
[12] = target: T2, Protein cereblon/Cyclin-dependent kinase 8 (Homo sapiens); assay: Induction of CRBN-mediated CDK8 degradation in wild-type human Jurkat cells at 20 uM measured after 24 hrs by immunoblot analysis; type: cell-based; summary of the method: as §1
[13] = target: T2, Protein cereblon/Cyclin-dependent kinase 8 (Homo sapiens); assay: Induction of CRBN-mediated CDK8 degradation in human Jurkat cells at 1 uM measured after 6 hrs in presence of neddylation inhibitor MLN4924 by immunoblot analysis; type: cell-based; summary of the method: as §2
[14] = target: T2, Protein cereblon/Cyclin-dependent kinase 8 (Homo sapiens); assay: Induction of CRBN-mediated CDK8 degradation in wild-type human Jurkat cells at 1 to 10 uM measured after 24 hrs by immunoblot analysis; type: cell-based; summary of the method: as §1
[15] = target: T2, Protein cereblon/Cyclin-dependent kinase 8 (Homo sapiens); assay: Induction of CRBN-mediated CDK8 degradation in human Jurkat cells up to 10 uM measured after 24 hrs by immunoblot analysis; type: cell-based; summary of the method: as §1
[16] = target: T1, Cyclin-dependent kinase 8; assay: Inhibition of CDK8 in human HepG2 cells assessed as reduction in IFNgamma-induced STAT1 phosphorylation at S727 measured after 18 hrs by Western blot analysis; type: cell-based
[17] = target: T2, Protein cereblon/Cyclin-dependent kinase 8 (Homo sapiens); assay: Induction of CRBN-mediated CDK8 degradation in human Jurkat cells at 0.1 to 1 uM measured after 6 to 24 hrs by immunoblot analysis; type: cell-based
Summary of the method: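 Jurkat cells were treated with compound at 0.1 or 1 μM. Lysates were collected at 6 and 24 h, and CDK8 protein levels were assessed by immunoblot.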

T1 sequence (P49336 whole entry): as the sequence (P49336 whole entry, looked up) above

Compound | IC50 [1] [µM] | further results
C[C@]12CC[C@H](O)C[C@@H]1CC[C@@H]1[C@@H]2CC[C@]2(C)[C@@H](c3ccc4ccncc4c3)CC[C@@H]12 | 0.208 | 
C[C@]12CC[C@H](O)CC1=CC[C@@H]1[C@@H]2CC[C@]2(C)C(c3ccc4cnccc4c3)=CC[C@@H]12 | 8.24 | 
C[C@]12CC[C@H](N3CCOCC3)C[C@@H]1CC[C@@H]1[C@@H]2CC[C@]2(C)[C@@H](c3ccc4ccncc4c3)CC[C@@H]12 | 0.12 | 
CN(C)[C@@H]1CC[C@@]2(C)[C@@H](CC[C@@H]3[C@@H]2CC[C@]2(C)[C@@H](c4ccc5ccncc5c4)CC[C@@H]32)C1 | 0.064 | 
C[C@]12CC[C@H](O)CC1=CC[C@@H]1[C@@H]2CC[C@]2(C)C(c3ccc4ccncc4c3)=CC[C@@H]12 | 0.164 | 
C[C@]12CC[C@H](O)CC1=CC[C@@H]1[C@@H]2CC[C@]2(C)C(c3ccc4cnncc4c3)=CC[C@@H]12 | > 10 | 
CN(C(=O)CCOCCOCCNc1cccc2c1C(=O)N(C1CCC(=O)NC1=O)C2=O)[C@H]1CC[C@@]2(C)[C@@H](CC[C@@H]3[C@@H]2CC[C@]2(C)[C@@H](c4ccc5ccncc5c4)CC[C@@H]32)C1 (stereo partly specified) | 0.192 | Activity [2]: inactive
CN[C@H]1CC[C@@]2(C)[C@@H](CC[C@@H]3[C@@H]2CC[C@]2(C)[C@@H](c4ccc5ccncc5c4)CC[C@@H]32)C1 | 1.32 | 
C[C@]12CC[C@H]3[C@@H](CC=C4C[C@@H](O)CC[C@@]43C)[C@@H]1CC[C@@H]2c1ccc2cnccc2c1 | 6 | 
C[C@]12CC[C@H]3[C@@H](CC=C4C[C@@H](O)CC[C@@]43C)[C@@H]1CC[C@@H]2c1ccc2cn[nH]c2c1 | > 10 | 
CN(C)[C@H]1CC[C@@]2(C)[C@@H](CC[C@@H]3[C@@H]2CC[C@]2(C)[C@@H](c4ccc5ccncc5c4)CC[C@@H]32)C1 | 0.024 | 
CN(C(=O)CCOCCOCCOCCOCCNc1cccc2c1C(=O)N(C1CCC(=O)NC1=O)C2=O)[C@H]1CC[C@@]2(C)[C@@H](CC[C@@H]3[C@@H]2CC[C@]2(C)[C@@H](c4ccc5ccncc5c4)CC[C@@H]32)C1 (stereo partly specified) | 0.159 | Activity [3]: inactive; Activity [4]: inactive; Activity [5]: inactive; Activity [6]: Active; Activity [7]: inactive; Activity [8]: inactive; Activity [9]: inactive; Activity [10]: inactive; Activity [11]: Active; Activity [12]: inactive; Activity [13]: inactive; Activity [14]: Active
C[C@]12CC[C@H](O)CC1=CC[C@@H]1[C@@H]2CC[C@]2(C)C(c3ccc4c(N)n[nH]c4c3)=CC[C@@H]12 | 1.52 | 
C[C@]12CC[C@H]3[C@@H](CC=C4C[C@@H](O)CC[C@@]43C)[C@@H]1CC[C@@H]2c1ccc2nc(N)ncc2c1 | 0.108 | 
C[C@]12CC[C@H]3[C@@H](CC=C4C[C@@H](O)CC[C@@]43C)[C@@H]1CC[C@@H]2c1ccc2c(N)n[nH]c2c1 | 0.682 | 
C[C@]12CC[C@H]3[C@@H](CC=C4C[C@@H](O)CC[C@@]43C)[C@@H]1CC[C@@H]2c1ccc2ccncc2c1 | 0.048 | 
C[C@]12CC[C@H](O)CC1=CC[C@@H]1[C@@H]2CC[C@]2(C)C(c3ccc4cn[nH]c4c3)=CC[C@@H]12 | > 10 | 
C[C@]12CC[C@H](n3ccnn3)C[C@@H]1CC[C@@H]1[C@@H]2CC[C@]2(C)[C@@H](c3ccc4ccncc4c3)CC[C@@H]12 | 0.024 | 
CN1C(=O)CCC(N2C(=O)c3cccc(NCCOCCOCCOCCOCCC(=O)N(C)[C@H]4CC[C@@]5(C)[C@@H](CC[C@@H]6[C@@H]5CC[C@]5(C)[C@@H](c7ccc8ccncc8c7)CC[C@@H]65)C4)c3C2=O)C1=O (stereo partly specified) | 0.443 | Activity [15]: inactive
CN(C)[C@H]1C[C@@]23CC[C@@]4(O2)C(=CC[C@]2(C)C(c5ccc6ccncc6c5)=CCC24)C=C3[C@@H](O)[C@@H]1O (stereo partly specified) |  | inhibition [16]: Dose-dependent effect
C[C@]12CC[C@H]3[C@@H](CC=C4C[C@@H](O)CC[C@@]43C)[C@@H]1CC[C@@H]2c1ccc2cnncc2c1 | > 10 | 
CC(=O)N(C)[C@H]1CC[C@@]2(C)[C@@H](CC[C@@H]3[C@@H]2CC[C@]2(C)[C@@H](c4ccc5ccncc5c4)CC[C@@H]32)C1 | 0.034 | 
C[C@]12CC[C@H]3[C@@H](CC=C4C[C@@H](O)CC[C@@]43C)[C@@H]1CC[C@@H]2c1ccc2[nH]ncc2c1 | > 10 | 
C[C@]12CC[C@H](O)CC1=CC[C@@H]1[C@@H]2CC[C@]2(C)C(c3ccc4nc(N)ncc4c3)=CC[C@@H]12 | 2.3 | 
C[C@]12CC[C@H](O)CC1=CC[C@@H]1[C@@H]2CC[C@]2(C)C(c3ccc4[nH]ncc4c3)=CC[C@@H]12 | > 10 | 
CN(CCCCCOCCOCCNc1cccc2c1C(=O)N(C1CCC(=O)NC1=O)C2=O)[C@H]1CC[C@@]2(C)[C@@H](CC[C@@H]3[C@@H]2CC[C@]2(C)[C@@H](c4ccc5ccncc5c4)CC[C@@H]32)C1 (stereo partly specified) |  | Activity [17]: inactive
C[C@]12CC[C@H](O)C[C@@H]1CC[C@@H]1[C@@H]2CC[C@]2(C)C(c3ccc4ccncc4c3)=CC[C@@H]12 | 1.01 | 
